# Assay results taken from article PMC3575752 (Journal of nuclear medicine : official publication, Society …, 2009).
# pIC50: −log10 of the molar value.
# Assays:
# [1] = tested on: PC-3 PSMA− tumor xenografts; assay: Ex vivo biodistribution in mice bearing PC-3; set-up: species or system male NCr nude mice
# How it was run: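 Male NCr nude mice with subcutaneous right-shoulder PC-3 xenografts (cells in serum-free medium; tumours 5–10 mm, 1–2 wk). 18F tracer, 3,700–7,400 kBq, by tail vein under isoflurane. Euthanised after 2 h imaging. Cardiac blood, major organs (including kidney) and tumour weighed and γ-counted. %ID/g from known-activity standards. n = 3; one-tailed t test, unequal variance.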
# [2] = tested on: PC-3 PSMA− tumor xenografts; assay: microPET/CT imaging of PC-3; format: in vivo, male NCr nude mice; details: PC-3 PSMA− xenograft, 2 h post-injection
# How it was run: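 PC-3-xenograft male NCr nude mice (tumours 5–10 mm, 1–2 wk after subcutaneous inoculation) anaesthetised with isoflurane. Tail-vein 18F tracer, 3,700–7,400 kBq (100–200 μCi). MicroPET/CT, 10-min scans at 0, 1 and 2 h. List-mode data, 2D OSEM reconstruction.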
# [3] = tested on: LNCaP PSMA+ tumor xenografts; assay: microPET/CT imaging of LNCaP; format: in vivo, male NCr nude mice; details: 1 mg nonradioactive (2) 1 h before tracer, 120 min after injection
# How it was run: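 LNCaP-xenograft male nude mice (tumours 5–10 mm) under isoflurane were pretreated with 1 mg unlabelled analogue in 200 μL Tris buffer. One hour later they received tail-vein 18F tracer (3,700–7,400 kBq). MicroPET/CT, 10-min acquisitions at 0, 1 and 2 h, list mode, 2D OSEM reconstruction.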
# [4] = target: purified PSMA (Homo sapiens, UniProt Q04609); assay: HPLC-based PSMA inhibition IC50 assay; format: biochemical; details: read-out: IC50, PSMA inhibition; PABGgG 1 μM, 15 min, 37°C, Tris pH 7.4
# How it was run: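 Purified PSMA diluted in 50 mM Tris pH 7.4 with 1% Triton X-100 to give 15–20% uninhibited conversion. […] Shaken 15 min at 37°C, then quenched with 2% TFA in methanol and buffered with 0.1 M K2HPO4. After centrifugation, supernatant product measured by HPLC; IC50 calculated.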
# Sequence of purified PSMA (Q04609 whole entry): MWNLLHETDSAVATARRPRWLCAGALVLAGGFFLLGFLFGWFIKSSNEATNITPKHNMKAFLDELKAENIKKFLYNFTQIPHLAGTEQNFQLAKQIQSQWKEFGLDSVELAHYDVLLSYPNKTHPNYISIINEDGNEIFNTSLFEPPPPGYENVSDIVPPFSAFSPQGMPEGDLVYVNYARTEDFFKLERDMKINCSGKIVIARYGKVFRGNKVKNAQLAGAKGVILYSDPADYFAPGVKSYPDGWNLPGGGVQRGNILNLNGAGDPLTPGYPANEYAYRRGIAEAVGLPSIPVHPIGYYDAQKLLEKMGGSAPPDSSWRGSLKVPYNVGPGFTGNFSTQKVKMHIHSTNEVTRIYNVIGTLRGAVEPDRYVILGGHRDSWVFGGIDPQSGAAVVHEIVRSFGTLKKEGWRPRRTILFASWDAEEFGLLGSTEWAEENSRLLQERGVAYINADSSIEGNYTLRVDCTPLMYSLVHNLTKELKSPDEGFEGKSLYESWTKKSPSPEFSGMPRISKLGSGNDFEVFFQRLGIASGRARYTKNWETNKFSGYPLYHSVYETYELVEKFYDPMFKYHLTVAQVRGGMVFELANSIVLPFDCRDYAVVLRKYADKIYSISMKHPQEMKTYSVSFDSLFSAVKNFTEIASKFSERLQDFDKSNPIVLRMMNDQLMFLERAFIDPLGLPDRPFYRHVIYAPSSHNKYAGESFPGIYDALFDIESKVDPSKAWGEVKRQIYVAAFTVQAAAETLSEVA
Compound,"tumor uptake in PSMA− control ([1]; PC-3 tumor, 2 h post-injection)","kidney uptake ([1]; PSMA− (PC-3) model, 2 h)",PET tumor signal [2],PET tumor uptake after blocking [3],pIC50 [4]
"O=C(O)CC[C@H](NP(=O)(O)OC[C@H](NC(=O)CC[C@H](NC(=O)c1ccc([18F])cc1)C(=O)O)C(=O)O)C(=O)O [compound 3, ^18F-S-2-((2-(S-4-(4-Fluorobenzamido)-4-Carboxybutanamido)-S-2-Carboxyethoxy) Hydroxyphosphoryl-Amino)-Pentanedioic Acid]",0.32 ± 0.14 %ID/g,2.83 ± 0.9 %ID/g,no detectable tumor signal,substantial decrease in tumor uptake,–
"O=C(O)CC[C@H](NP(=O)(O)OC[C@H](NC(=O)CC[C@H](NC(=O)c1ccc(F)cc1)C(=O)O)C(=O)O)C(=O)O [compound 2, S-2-((2-(S-4-(4-Fluorobenzamido)-4-Carboxybutanamido)-S-2-Carboxyethoxy) Hydroxyphosphorylamino)-Pentanedioic Acid]",–,–,–,–,9.17
